# Read-outs that look alike come from different tables or passages of the source. Marks after values point to notes of the source that are not given here.
# What was measured:
# [1] = cited from earlier work
# [2] = system: SK-MEL-28 malignant melanoma cells; test: Dark cytotoxicity and photocytotoxicity in normoxia; type: cell-based, human
# SK-MEL-28 cells = test: Dark cytotoxicity and photocytotoxicity in hypoxia; type: cell-based, human; conditions: for EC50: read-out: dark EC50 in hypoxia, hypoxia 1% O2, dark
# In short: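 SK-MEL-28 melanoma cells, 10,000 per well, pre-incubated 2–3 h at 1% O2 (5% CO2, 37 °C). Dosed 1 nM–300 μM, held 21–26 h at 1% O2, then film-sealed and given dark or light treatment. Cells returned to normoxia for 2 days, then resazurin (~60 μM final) for 4 h. EC50 came from zero-bottom log-logistic fits, PI as dark/light EC50.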
# [3] = Solubility in high ionic strength aqueous media; type: physicochemical; conditions: for solubility in high ionic strength aqueous media: fully soluble; for solubility in aqueous media relative to the dmb analogs: high ionic strength aqueous media, in words
# female C57BL/6J mice = test: Maximum tolerated dose; conditions: intraperitoneal, doses 25–200 mg kg^−1, 2-week observation
# [4] = Singlet oxygen sensitization quantum yield; type: physicochemical; conditions: acetonitrile
# In short: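 PF6- salts were used at 5–20 μM in acetonitrile distilled over calcium hydride, air-saturated. The 1O2 phosphorescence band (~1276 nm) was integrated using NIR PMT detection. Quantum yield was calculated by relative actinometry against [Ru(bpy)3]2+ (Φ = 0.56, aerated MeCN), using emission integrals and absorbance at the excitation wavelength. The refractive-index ratio was 1 because both solutions were in acetonitrile.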
# [5] = system: amelanotic SK-MEL-28 human cells; test: Fluence dependence of photocytotoxicity in normoxia; type: cell-based
# Lipophilicity = type: physicochemical; conditions: pH 7.4, phosphate buffer / 1-octanol, chloride salts
# In short: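 Modified shake-flask method. 10 mM saline-free phosphate buffer (pH 7.4) and 1-octanol were mutually pre-saturated at 1:4 by shaking at 230 rpm for 24 h (~20 °C). Chloride salts at 50 μM in saturated octanol plus saturated buffer (1:1) were shaken 200 times and centrifuged (~10,000 × g, 2 min). Each phase was read by absorbance at its longest-wavelength maximum (400–600 nm) against a standard curve. Log D is the log of the octanol/buffer concentration ratio.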
# [6] = cited from earlier work; remark: listed apart in the source
# [7] = read-out: dark EC50, dark (sham) treatment, SK-MEL-28
# [8] = read-out: light EC50, visible light, visible 400–700 nm, 100 J cm^−2, ~20 mW cm^−2
compound,measurement,setting,value
[Ru+2].c1ccc(-c2ccccn2)nc1.c1ccc(-c2ccccn2)nc1.c1ccc(-c2ccccn2)nc1 [[Ru(bpy)3]^2+],singlet oxygen quantum yield ΦΔ of the standard,[1]; aerated MeCN,0.56
"[Os(dmb)3](Cl)2 [[Os(dmb)3]^2+, reference compound]",EC50,[2]; [7],> 100 µM
[Os(bpy)2(IP-2T)]Cl2 [1–2T],EC50,[2]; [7],42.2 µM
same,EC50,SK-MEL-28 cells,76.9 µM
[Os(dmb)2(IP-4T)]Cl2 [2–4T],solubility in high ionic strength aqueous media,[3],≥ 1200 µM
same,EC50,[2]; [8],0.071 µM
same,PIgreen in hypoxia,"SK-MEL-28 cells; hypoxia 1% O2, green light",15
same,maximum tolerated dose (MTD),female C57BL/6J mice,≥ 200 mg/kg
same,singlet oxygen quantum yield ΦΔ,[4],56%
[Os(bpy)2(IP-4T)]Cl2 [1–4T],solubility in aqueous media relative to the dmb analogs,[3],less soluble
same,phototherapeutic index PIgreen,"[2]; green 523 nm, ratio of dark to light EC50",6700
same,EC50,[2]; [7],71.9 µM
same,EC50,"[2]; read-out: light EC50, green light, green 523 nm, 100 J cm^−2",~0.01 µM
same,EC50,"[2]; read-out: light EC50, red light, red 633 nm, 100 J cm^−2",~0.01 µM
same,EC50,[2]; [8],0.00131 µM
same,phototherapeutic index PIvis,"[2]; visible light, ratio of dark to light EC50","55,000"
same,phototherapeutic index (PI) in hypoxia,"SK-MEL-28 cells; hypoxia 1% O2, across the three light conditions",~70
same,EC50,SK-MEL-28 cells,55.3 µM
same,maximum tolerated dose (MTD),female C57BL/6J mice,≥ 200 mg/kg
same,singlet oxygen quantum yield ΦΔ,[4],70%
same,fold improvement over 2–4T,"[5]; PDT dose product EC50, normoxia",≥ 5 fold
same,photocytotoxic activity at the lowest tested fluence,"[5]; normoxia, 10 J cm^−2, both wavelengths (523 and 633 nm)",Submicromolar
[Os(dmb)2(IP-3T)]Cl2 [2–3T],solubility in high ionic strength aqueous media,[3],≥ 1200 µM
"[Os+2].c1ccc(-c2ccccn2)nc1.c1ccc(-c2ccccn2)nc1.c1ccc(-c2ccccn2)nc1 [[Os(bpy)3]^2+, [Os(bpy)3]Cl2, reference compound]",singlet oxygen quantum yield ΦΔ,"[1]; acetonitrile, room temperature, excitation 479 nm, literature value ref 83",0.22 (479)^a
same,EC50,[2]; [7],> 100 µM
[Os(bpy)2(IP-3T)]Cl2 [1–3T],solubility in aqueous media relative to the dmb analogs,[3],less soluble
same,log Do/w,Lipophilicity,amphiphilic
same,EC50,[2]; [7],45.8 µM
same,EC50,SK-MEL-28 cells,71.9 µM
[Os(phen)2(IP-4T)]Cl2,PIvis in hypoxia,"[6]; hypoxia, visible light",90
"Cc1cccc(-c2cccc(C)n2)n1.Cc1cccc(-c2cccc(C)n2)n1.[Cl-].[Cl-].[Ru+2].c1ccc2c(-c3nc4c5cccnc5c5ncccc5c4[nH]3)cccc2c1 [[Ru(6,6′-dmb)2(1-NIP)]Cl2]",PI (PIvis) in hypoxia,"[6]; 1% O2, visible light",15

# Source: PMC7669743 (Inorganic chemistry, 2020)
